Reference: ChEMBL document CHEMBL3856193, “Combretastatin A-4 analogues with benzoxazolone scaffold: Synthesis, structure and biological activity” (Eur J Med Chem, 2016)
pIC50: −log10 of the molar value. The source made the active and inactive calls. The calls are words filed in the database; no cut-off is given here.

What was measured:
[1] = Growth inhibition of human HepG2 cells measured after 72 hrs by MTT assay; format: functional, cell-based; conditions: HepG2, 72 h
Procedure, shortened: (§1)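 Cells seeded at 1 x 10^4/100 µL, treated 24 h later with drug diluted from 2 mmol/L DMSO stock (0.01% DMSO final), 72 h incubation. MTT added for 3 h at 37°C, formazan dissolved in 0.1 N HCl/isopropanol, OD read at 550/630 nm. Eight replicates per concentration, mean ± SD. IC50 from curve fitting. Cells kept at 37°C in humidified CO2.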

[2] = Growth inhibition of human EAhy926 cells measured after 72 hrs by MTT assay; format: functional, cell-based; conditions: EA.hy 926, 72 h; procedure, shortened: as §1
[3] = Growth inhibition of human K562 cells measured after 72 hrs by MTT assay; format: functional, cell-based; conditions: K562, 72 h; procedure, shortened: as §1
[4] = Antiproliferative activity against CA-4-resistant human MDA-MB-231 cells measured after 72 hrs by MTT assay; format: functional, cell-based; conditions: MDA-MB-231, 72 h; procedure, shortened: as §1
[5] = Antiproliferative activity against human MCF7 cells measured after 72 hrs by MTT assay; format: functional, cell-based; conditions: MCF7, 72 h; procedure, shortened: as §1
HepG2 [6] = test: Cytostatic activity against human HepG2 cells up to 25 uM measured after 72 hrs by MTT assay; format: functional, cell-based; procedure, shortened: as §1
EA.hy 926 [7] = test: Cytostatic activity against human EAhy926 cells up to 25 uM measured after 72 hrs by MTT assay; format: functional, cell-based; procedure, shortened: as §1
K562 = test: Cytostatic activity against human K562 cells up to 25 uM measured after 72 hrs by MTT assay; format: functional, cell-based; procedure, shortened: as §1
HT-29 = test: Potency index, ratio of IC50 for combretastatin A-4 to IC50 for test compound against human HT-29 cells; format: functional
[8] = Antiproliferative activity against CA-4-resistant human HT-29 cells measured after 72 hrs by MTT assay; format: functional, cell-based; conditions: HT-29, 72 h
Procedure, shortened: (§2)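 Cells seeded at 1 × 10^4 per well and left 24 h, then exposed to graded compound concentrations (stock 2 mmol/L in DMSO, final DMSO 0.01% in medium) for 72 h at 37 °C in humidified CO2. MTT (5 mg/mL) added for 3 h; formazan dissolved in 0.1 N HCl/isopropanol and read at 550/630 nm. Eight replicate wells per concentration; IC50 from curve fitting.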

[9] = Antiproliferative activity against mouse Colon 26 cells measured after 72 hrs by MTT assay; format: functional, cell-based; conditions: Colon 26, 72 h; procedure, shortened: as §2
[10] = Antiproliferative activity against CA-4-resistant human A549 cells measured after 72 hrs by MTT assay; format: functional, cell-based; conditions: A549, 72 h; procedure, shortened: as §2
[11] = Cytostatic activity against human MCF10A cells assessed as cell survival up to 25 uM measured after 72 hrs by MTT assay relative to control; format: ADME, cell-based, MCF-10A; conditions: read-out: Survival
[12] = Cell cycle arrest in human HepG2 cells assessed as accumulation in G2/M phase at growth inhibitory IC50 measured after 8 hrs by propidium iodide-staining based FACS analysis (reference value: 28%); format: functional; design: scale not given: the % may be the effect or the level left
[13] = Antiproliferative activity against human HaCaT cells measured after 72 hrs by MTT assay; format: functional, cell-based; procedure, shortened: as §2
[14] = Cytotoxicity against human NHEK measured after 72 hrs by MTT assay; format: toxicity; procedure, shortened: as §1
Colon 26 = test: Potency index, ratio of combretastatin A-4 IC50 to compound IC50 for mouse Colon 26 cells; format: functional
A549 = test: Potency index, ratio of combretastatin A-4 IC50 to compound IC50 for human A549 cells; format: functional
[15] = Cell cycle arrest in human HepG2 cells assessed as increase in G2/M phase accumulation at growth inhibitory IC50 after 8 hrs by propidium iodide-staining based FACS analysis relative to combretastatin A-4; format: functional; design: scale not given: the % may be the effect or the level left
[16] = Cell cycle arrest in human HepG2 cells assessed as accumulation of cells with 4N DNA content at growth inhibitory IC50 measured after 24 hrs by propidium iodide-staining based FACS analysis relative to control; format: functional; design: scale not given: the % may be the effect or the level left
[17] = Cell cycle arrest in human HepG2 cells assessed as >4N DNA content at growth inhibitory IC50 measured after 24 hrs by propidium iodide-staining based FACS analysis relative to control; format: functional; design: scale not given: the % may be the effect or the level left
[18] = Cell cycle arrest in human HepG2 cells assessed as decrease in accumulation of G2/M phase at growth inhibitory IC50 measured after 72 hrs by propidium iodide-staining based FACS analysis; format: functional
[19] = Cell cycle arrest in human HepG2 cells assessed as accumulation of hypoploid sub-G1 cells at growth inhibitory IC50 measured after 72 hrs by propidium iodide-staining based FACS analysis; format: functional
Sus scrofa [20] = species on record: Sus scrofa; test: Inhibition of porcine brain tubulin polymerization measured every 1 min for 40 mins in presence of GTP
Sus scrofa [21] = species on record: Sus scrofa; test: Inhibition of porcine brain tubulin polymerization at 10 uM measured every 1 min for 40 mins in presence of GTP
Sus scrofa [22] = species on record: Sus scrofa; test: Induction of porcine brain tubulin polymerization assessed as time required to reach maxium effect at 10 uM measured every 1 min for 40 mins in presence of GTP
Sus scrofa [23] = species on record: Sus scrofa; test: Inhibition of porcine brain tubulin polymerization at 50 uM measured every 1 min for 40 mins in presence of GTP
HepG2 [24] = test: Inhibition of beta-tubulin polymerization in human HepG2 cells assessed as multi-polar spindle formation at 185 to 190 nM measured after 24 hrs by DAPI staining based immunofluorescence analysis; format: cell-based
Procedure, shortened: (§3)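 HepG2 cells grown on coverslips were treated 24 h with 185 nM drug, with 0.01% DMSO vehicle as control. Cells fixed in 3.7% buffered paraformaldehyde and immunostained for β-tubulin (AlexaFluor-488 secondary, 40 min). F-actin labelled with phalloidin, DNA with DAPI mounting medium. Imaged by fluorescence microscopy.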

HepG2 [25] = test: Inhibition of beta-tubulin polymerization in human HepG2 cells assessed as formation of pseudo G1 phase multinucleated cells at 185 to 190 nM measured after 24 hrs by DAPI staining based immunofluorescence analysis; format: cell-based; procedure, shortened: as §3
HepG2 [26] = test: Inhibition of beta-tubulin polymerization in human HepG2 cells assessed as mitotic slippage at 185 to 190 nM measured after 24 hrs by DAPI staining based immunofluorescence analysis; format: cell-based; procedure, shortened: as §3
HepG2 [27] = test: Induction of micronuclei formation in human HepG2 cells at 185 to 190 nM measured after 24 hrs by DAPI staining based immunofluorescence analysis; format: functional, cell-based; procedure, shortened: as §3
HepG2 [28] = test: Induction of apoptosis in human HepG2 cells assessed as increase in apoptotic cells at growth inhibitory IC50 measured after 48 hrs by Annexin V-FITC/propidium iodide staining-based flow cytometric analysis relative to control; format: functional, cell-based
EA.hy 926 [29] = test: Induction of apoptosis in human EAhy926 cells assessed as increase in apoptotic cells at growth inhibitory IC50 measured after 48 hrs by Annexin V-FITC/propidium iodide staining-based flow cytometric analysis relative to control; format: functional, cell-based
HepG2 [30] = test: Induction of apoptosis in human HepG2 cells assessed as necrotic cells at 0.19 to 0.28 uM measured after 48 hrs by Annexin V-FITC/propidium iodide staining-based flow cytometric analysis relative to control; format: functional
EA.hy 926 [31] = test: Induction of apoptosis in human EAhy926 cells assessed as necrotic cells at 0.19 to 0.28 uM measured after 48 hrs by Annexin V-FITC/propidium iodide staining-based flow cytometric analysis relative to control; format: functional
EA.hy 926 [32] = test: Antiangiogenic activity against human EAhy926 assessed as inhibition of capillary tube formation at 0.28 uM after 72 hrs by matrigel assay; format: functional
Procedure, shortened: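 EA.hy 926 cells (4 x 10^4) plated onto Matrigel pre-set 30 min at 37°C in complete DMEM; after 24 h medium replaced by EBM2 alone (control) or EBM2 with 0.28 µM or 0.11 µM drug. Capillary tube formation followed by inverted microscopy up to 72 h.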

[33] = Cell cycle arrest in human HepG2 cells assessed as decrease in G0/G1 phase at growth inhibitory IC50 measured after 24 hrs by propidium iodide-staining based FACS analysis; format: functional
[34] = Cell cycle arrest in human HepG2 cells assessed as decrease in S phase at growth inhibitory IC50 measured after 24 hrs by propidium iodide-staining based FACS analysis; format: functional
HepG2 [35] = test: Inhibition of beta-tubulin polymerization in human HepG2 cells assessed as induction of mitotic ploidity at 185 to 190 nM measured after 24 hrs by DAPI staining based immunofluorescence analysis; format: cell-based; procedure, shortened: as §3
HepG2 [36] = test: Inhibition of beta-tubulin polymerization in human HepG2 cells assessed as DNA fragmentation at 185 to 190 nM measured after 24 hrs by DAPI staining based immunofluorescence analysis; format: cell-based; procedure, shortened: as §3

Work on `COc1ccc(/C=C\c2ccc3c(c2)oc(=O)n3C)cc1` yielded a pIC50 [1] of under 4.30, a pIC50 [2] of under 4.30 and a pIC50 [3] of under 4.30.

In the case of `COc1ccc(/C=C\c2cccc3c2oc(=O)n3C)cc1`, the pIC50 [1] was 4.33, the pIC50 [2] was under 4.30 and the pIC50 [3] was under 4.30.

`COc1ccc(/C=C\c2cccc3c2oc(=O)n3C)cc1OC` showed a pIC50 [1] of 4.52, a pIC50 [2] of under 4.30 and a pIC50 [3] of under 4.30.

Work on `COc1cc(/C=C\c2ccc3c(c2)oc(=O)n3C)cc(OC)c1OC` yielded a pIC50 [4] of 6.77, a pIC50 [5] of 7.15 and a pIC50 [1] of 6.72. For the same compound, the pIC50 [2] was 6.55, the pIC50 [3] was 6.14 and the Activity (HepG2 [6]) was “Active”. For the same compound, the Activity (EA.hy 926 [7]) was “Active”, the Activity (K562) was “Active” and the “Ratio IC50” value (HT-29) was over 10. It also gave a pIC50 [8] of 6.60, a pIC50 [9] of 7.30 and a pIC50 [10] of 7.22. It also gave a viability at 72 h [11] of 70%, an Activity [12] of 39% and a pIC50 [13] of 7.22. For the same compound, the Activity [14] was “Non-Toxic”, the “Ratio IC50” value (Colon 26) was 9 and the “Ratio IC50” value (A549) was 50. For the same compound, the Activity [15] was 6%, the Activity [16] was 80% and the Activity [17] was 9%. The Activity [18] was “Active”, the Activity [19] was “Active” and the inhibition (Sus scrofa [20]) was “Dose-dependent effect”. The inhibition (Sus scrofa [21]) was 40%, the TIME (Sus scrofa [22]) was 0.333 h and the inhibition (Sus scrofa [23]) was “Active”. The inhibition (HepG2 [24]) was “Active”, the inhibition (HepG2 [25]) was “Active” and the inhibition (HepG2 [26]) was “Active”. For the same compound, the Activity (HepG2 [27]) was “Active”, the Activity (HepG2 [28]) was “Active” and the Activity (EA.hy 926 [29]) was “Active”. For the same compound, the Activity (HepG2 [30]) was 20%, the Activity (EA.hy 926 [31]) was 20% and the inhibition (EA.hy 926 [32]) was “Active”. The Activity [33] was “Active”, the Activity [34] was “Active” and the inhibition (HepG2 [35]) was “Active”. The inhibition (HepG2 [36]) was “Active”.
